# Activity calls are given as the source filed them. The calls are words filed in the database; no cut-off is given here.
# Tested on: Pseudomonas aeruginosa
# Assay: Antibacterial activity against Pseudomonas aeruginosa ATCC 27853 measured after 18 hrs by CLSI broth dilution method
# Type: functional
# Conditions: ATCC 27853, 18 h
# Summary of the method: (§1)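 Broth MIC in Mueller-Hinton II broth following CLSI, compounds dissolved in DMSO. Strains subcultured twice on tryptic soy agar before testing. Growth read after 35 °C, 18 h.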
row,SMILES,MIC [µg/mL]
1,C[Si]1(C)OB(O)c2ccc(F)c(F)c21,> 400

# Tested on: Pichia kudriavzevii
# Assay: Antifungal activity against Candida krusei ATCC 6258 assessed as diameter of zone inhibition incubated for 24 hrs by CLSI disc diffusion method
# Type: functional
# Conditions: not given
# Summary of the method: (§2)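 Yeast disc diffusion on Mueller-Hinton agar supplemented with 2% glucose and 0.5 mg/L methylene blue. Compounds in DMSO. Yeasts subcultured on Sabouraud dextrose agar before testing. Zones read after 35 °C, 24 h.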
row,SMILES,diameter of the inhibition zone (DIZ) [mm]
1,C[Si]1(C)OB(O)c2ccc(F)c(F)c21,17

# Tested on: Enterococcus faecalis
# Assay: Antibacterial activity against Enterococcus faecalis ATCC 29212 assessed as diameter of zone inhibition measured after 18 hrs by CLSI disc diffusion method
# Type: functional
# Conditions: not given
# Summary of the method: (§3)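 Disc diffusion on Mueller-Hinton II agar. Compounds dissolved in DMSO. Strains stored at -80 °C and subcultured twice on tryptic soy agar before testing. Inhibition zones read after 35 °C, 18 h.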
row,SMILES,diameter of the inhibition zone (DIZ)
1,C[Si]1(C)OB(O)c2ccc(F)c(F)c21,inactive

# Tested on: Proteus mirabilis
# Assay: Antibacterial activity against Proteus mirabilis ATCC 12453 assessed as diameter of zone inhibition measured after 18 hrs by CLSI disc diffusion method
# Type: functional
# Conditions: not given
# Summary of the method: as §3
row,SMILES,diameter of the inhibition zone (DIZ) [mm]
1,C[Si]1(C)OB(O)c2ccc(F)c(F)c21,12

# Tested on: Escherichia coli
# Assay: Antibacterial activity against Escherichia coli ATCC 25922 assessed as diameter of zone inhibition measured after 18 hrs by CLSI disc diffusion method
# Type: functional
# Conditions: not given
# Summary of the method: as §3
row,SMILES,diameter of the inhibition zone (DIZ)
1,C[Si]1(C)OB(O)c2ccc(F)c(F)c21,inactive

# Tested on: Staphylococcus epidermidis
# Assay: Antibacterial activity against Staphylococcus epidermidis ATCC 12228 assessed as diameter of zone inhibition measured after 18 hrs by CLSI disc diffusion method
# Type: functional
# Conditions: not given
# Summary of the method: as §3
row,SMILES,diameter of the inhibition zone (DIZ) [mm]
1,C[Si]1(C)OB(O)c2ccc(F)c(F)c21,33

# Tested on: Enterobacter cloacae
# Assay: Antibacterial activity against Enterobacter cloacae DSM 6234 measured after 18 hrs by CLSI broth dilution method
# Type: functional
# Conditions: DSM 6234, 18 h
# Summary of the method: as §1
row,SMILES,MIC [µg/mL]
1,C[Si]1(C)OB(O)c2ccc(F)c(F)c21,> 400

# Tested on: Bordetella bronchiseptica
# Assay: Antibacterial activity against Bordetella bronchiseptica ATCC 4617 assessed as diameter of zone inhibition measured after 18 hrs by CLSI disc diffusion method
# Type: functional
# Conditions: not given
# Summary of the method: as §3
row,SMILES,diameter of the inhibition zone (DIZ)
1,C[Si]1(C)OB(O)c2ccc(F)c(F)c21,inactive

# Tested on: Stenotrophomonas maltophilia
# Assay: Antibacterial activity against Stenotrophomonas maltophilia ATCC 13637 assessed as fold reduction of MIC in presence of efflux pump inhibitor PAbetaN incubated for 18 hrs by broth microdilution method
# Type: functional
# Conditions: not given
# Summary of the method: (§4)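 MICs determined with and without PAβN at 50 mg/L in Mueller-Hinton broth containing 1 mM MgSO₄. 2-fold serial dilutions per CLSI. Fold change taken from the paired MICs after 35 °C, 18 h.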
row,SMILES,fold change (FC)
1,C[Si]1(C)OB(O)c2ccc(F)c(F)c21,16

# Tested on: Klebsiella pneumoniae
# Assay: Antibacterial activity against Klebsiella pneumoniae ATCC 13883 measured after 18 hrs by CLSI broth dilution method
# Type: functional
# Conditions: ATCC 13883, 18 h
# Summary of the method: as §1
row,SMILES,MIC [µg/mL]
1,C[Si]1(C)OB(O)c2ccc(F)c(F)c21,> 400

# Tested on: not listed separately
# Assay: Dissociation constant, pKa1 of compound in 0.1 M NaOH by potentiometric analysis
# Type: physicochemical
# Conditions: not given
row,SMILES,pKa
1,C[Si]1(C)OB(O)c2ccc(F)c(F)c21,6.1

# Tested on: Escherichia coli
# Assay: Antibacterial activity against Escherichia coli ATCC 25922 assessed as fold reduction of MIC in presence of efflux pump inhibitor PAbetaN incubated for 18 hrs by CLSI broth microdilution method
# Type: functional
# Conditions: not given
# Summary of the method: as §4
row,SMILES,fold change (FC)
1,C[Si]1(C)OB(O)c2ccc(F)c(F)c21,32

# Tested on: Enterococcus faecalis
# Assay: Antibacterial activity against Enterococcus faecalis ATCC 29212 measured after 18 hrs by CLSI broth dilution method
# Type: functional
# Conditions: ATCC 29212, 18 h
# Summary of the method: as §1
row,SMILES,MIC [µg/mL]
1,C[Si]1(C)OB(O)c2ccc(F)c(F)c21,100

# Tested on: Klebsiella pneumoniae
# Assay: Antibacterial activity against Klebsiella pneumoniae ATCC 13883 assessed as fold reduction of MIC in presence of efflux pump inhibitor PAbetaN incubated for 18 hrs by broth microdilution method
# Type: functional
# Conditions: not given
# Summary of the method: as §4
row,SMILES,fold change (FC)
1,C[Si]1(C)OB(O)c2ccc(F)c(F)c21,16

# Tested on: Meyerozyma guilliermondii
# Assay: Antifungal activity against Candida guilliermondii IBA 155 assessed as decrease in fungal cell growth at 0.78 to 12.5 mg/L incubated for 24 hrs by CLSI broth dilution method
# Type: functional
# Conditions: IBA 155, 24 h
# Summary of the method: (§5)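 Yeast broth dilution in RPMI 1640 with 2% glucose, compounds in DMSO. Yeasts pre-grown on Sabouraud dextrose agar. Growth read after 35 °C, 24 h.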
row,SMILES,MIC [µg/mL]
1,C[Si]1(C)OB(O)c2ccc(F)c(F)c21,3.12

# Tested on: Burkholderia cepacia
# Assay: Antibacterial activity against Burkholderia cepacia ATCC 25416 measured after 18 hrs by CLSI broth dilution method
# Type: functional
# Conditions: ATCC 25416, 18 h
# Summary of the method: as §1
row,SMILES,MIC [µg/mL]
1,C[Si]1(C)OB(O)c2ccc(F)c(F)c21,> 400

# Tested on: Acinetobacter baumannii
# Assay: Antibacterial activity against Acinetobacter baumannii ATCC 19606 measured after 18 hrs by CLSI broth dilution method
# Type: functional
# Conditions: ATCC 19606, 18 h
# Summary of the method: as §1
row,SMILES,MIC [µg/mL]
1,C[Si]1(C)OB(O)c2ccc(F)c(F)c21,200

# Tested on: Stenotrophomonas maltophilia
# Assay: Antibacterial activity against Stenotrophomonas maltophilia ATCC 13637 measured after 18 hrs by CLSI broth dilution method
# Type: functional
# Conditions: ATCC 13637, 18 h
# Summary of the method: as §1
row,SMILES,MIC [µg/mL]
1,C[Si]1(C)OB(O)c2ccc(F)c(F)c21,200

# Tested on: Proteus mirabilis
# Assay: Antibacterial activity against Proteus mirabilis ATCC 12453 measured after 18 hrs by CLSI broth dilution method
# Type: functional
# Conditions: ATCC 12453, 18 h
# Summary of the method: as §1
row,SMILES,MIC [µg/mL]
1,C[Si]1(C)OB(O)c2ccc(F)c(F)c21,> 400

# Tested on: Candida parapsilosis
# Assay: Antifungal activity against Candida parapsilosis ATCC 22019 assessed as decrease in fungal cell growth at 0.78 to 12.5 mg/L incubated for 24 hrs by CLSI broth dilution method
# Type: functional
# Conditions: Lodderomyces parapsilosis, ATCC 22019, 24 h
# Summary of the method: as §5
row,SMILES,MIC [µg/mL]
1,C[Si]1(C)OB(O)c2ccc(F)c(F)c21,12.5

# Tested on: Candida parapsilosis
# Assay: Antifungal activity against Candida parapsilosis ATCC 22019 assessed as diameter of zone inhibition incubated for 24 hrs by CLSI disc diffusion method
# Type: functional
# Conditions: not given
# Summary of the method: as §2
row,SMILES,diameter of the inhibition zone (DIZ) [mm]
1,C[Si]1(C)OB(O)c2ccc(F)c(F)c21,11

# Tested on: Enterococcus faecium
# Assay: Antibacterial activity against Enterococcus faecium ATCC 6057 measured after 18 hrs by CLSI broth dilution method
# Type: functional
# Conditions: ATCC 6057, 18 h
# Summary of the method: as §1
row,SMILES,MIC [µg/mL]
1,C[Si]1(C)OB(O)c2ccc(F)c(F)c21,100

# Tested on: Klebsiella pneumoniae
# Conditions: ATCC 13883
row,SMILES,DIZ
1,C[Si]1(C)OB(O)c2ccc(F)c(F)c21,inactive

# Tested on: Candida tropicalis
# Assay: Antifungal activity against Candida tropicalis IBA 171 assessed as diameter of zone inhibition incubated for 24 hrs by CLSI disc diffusion method
# Type: functional
# Conditions: not given
# Summary of the method: as §2
row,SMILES,diameter of the inhibition zone (DIZ) [mm]
1,C[Si]1(C)OB(O)c2ccc(F)c(F)c21,12

# Tested on: Staphylococcus aureus
# Assay: Antibacterial activity against Staphylococcus aureus ATCC 6538P assessed as diameter of zone inhibition measured after 18 hrs by CLSI disc diffusion method
# Type: functional
# Conditions: not given
# Summary of the method: as §3
row,SMILES,diameter of the inhibition zone (DIZ) [mm]
1,C[Si]1(C)OB(O)c2ccc(F)c(F)c21,32

# Tested on: Meyerozyma guilliermondii
# Assay: Antifungal activity against Candida guilliermondii IBA 155 assessed as diameter of zone inhibition incubated for 24 hrs by CLSI disc diffusion method
# Type: functional
# Conditions: not given
# Summary of the method: as §2
row,SMILES,diameter of the inhibition zone (DIZ) [mm]
1,C[Si]1(C)OB(O)c2ccc(F)c(F)c21,30

# Tested on: Serratia marcescens
# Assay: Antibacterial activity against Serratia marcescens ATCC 13880 measured after 18 hrs by CLSI broth dilution method
# Type: functional
# Conditions: ATCC 13880, 18 h
# Summary of the method: as §1
row,SMILES,MIC [µg/mL]
1,C[Si]1(C)OB(O)c2ccc(F)c(F)c21,> 400

# Tested on: Bacillus subtilis
# Assay: Antibacterial activity against Bacillus subtilis ATCC 6633 assessed as diameter of zone inhibition measured after 18 hrs by CLSI disc diffusion method
# Type: functional
# Conditions: not given
# Summary of the method: as §3
row,SMILES,diameter of the inhibition zone (DIZ) [mm]
1,C[Si]1(C)OB(O)c2ccc(F)c(F)c21,28

# Tested on: Staphylococcus aureus
# Assay: Antibacterial activity against Staphylococcus aureus ATCC 6538P measured after 18 hrs by CLSI broth dilution method
# Type: functional
# Conditions: not given
# Summary of the method: as §1
row,SMILES,MIC [µg/mL]
1,C[Si]1(C)OB(O)c2ccc(F)c(F)c21,25

# Tested on: Candida albicans
# Assay: Antifungal activity against Candida albicans ATCC 90028 assessed as diameter of zone inhibition incubated for 24 hrs by CLSI disc diffusion method
# Type: functional
# Conditions: not given
# Summary of the method: as §2
row,SMILES,diameter of the inhibition zone (DIZ) [mm]
1,C[Si]1(C)OB(O)c2ccc(F)c(F)c21,15

# Tested on: Acinetobacter baumannii
# Assay: Antibacterial activity against Acinetobacter baumannii ATCC 19606 assessed as diameter of zone inhibition measured after 18 hrs by CLSI disc diffusion method
# Type: functional
# Conditions: not given
# Summary of the method: as §3
row,SMILES,diameter of the inhibition zone (DIZ)
1,C[Si]1(C)OB(O)c2ccc(F)c(F)c21,inactive

# Tested on: Enterococcus faecium
# Assay: Antibacterial activity against Enterococcus faecium ATCC 6057 assessed as diameter of zone inhibition measured after 18 hrs by CLSI disc diffusion method
# Type: functional
# Conditions: not given
# Summary of the method: as §3
row,SMILES,diameter of the inhibition zone (DIZ) [mm]
1,C[Si]1(C)OB(O)c2ccc(F)c(F)c21,18

# Tested on: Serratia marcescens
# Conditions: ATCC 13880
row,SMILES,DIZ
1,C[Si]1(C)OB(O)c2ccc(F)c(F)c21,inactive

# Tested on: Proteus mirabilis
# Assay: Antibacterial activity against Proteus mirabilis ATCC 12453 assessed as fold reduction of MIC in presence of efflux pump inhibitor PAbetaN incubated for 18 hrs by broth microdilution method
# Type: functional
# Conditions: not given
# Summary of the method: as §4
row,SMILES,fold change (FC)
1,C[Si]1(C)OB(O)c2ccc(F)c(F)c21,2

# Tested on: Burkholderia cepacia
# Assay: Antibacterial activity against Burkholderia cepacia ATCC 25416 assessed as diameter of zone inhibition measured after 18 hrs by CLSI disc diffusion method
# Type: functional
# Conditions: not given
# Summary of the method: as §3
row,SMILES,diameter of the inhibition zone (DIZ)
1,C[Si]1(C)OB(O)c2ccc(F)c(F)c21,inactive

# Tested on: Bordetella bronchiseptica
# Assay: Antibacterial activity against Bordetella bronchiseptica ATCC 4617 measured after 18 hrs by CLSI broth dilution method
# Type: functional
# Conditions: ATCC 4617, 18 h
# Summary of the method: as §1
row,SMILES,MIC [µg/mL]
1,C[Si]1(C)OB(O)c2ccc(F)c(F)c21,> 400

# Reference: ChEMBL document CHEMBL4346672, “Antimicrobial and KPC/AmpC inhibitory activity of functionalized benzosiloxaboroles” (Eur J Med Chem, 2019)
